From ChEMBL document CHEMBL1157562, “Piperazinyl glutamate pyridines as potent orally bioavailable P2Y12 antagonists for inhibition of platelet aggregation” (J Med Chem, 2010)

What was measured:
[1] = Antiplatelet aggregation activity against adenosine diphosphate-induced human platelet rich plasma assessed as inhibition of platelet aggregation by turbidimetric method; format: functional; conditions: Homo sapiens, Platelet, Plasma
Method in brief: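 Human PRP, prepared by two-step centrifugation and adjusted to 330 000 platelets/μL with PPP. Compound was preincubated 5 min at 37 °C in 0.5% DMSO, then 20 μM ADP was added. OD626 was read kinetically for 15 min at 37 °C with mixing between reads.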

P2Y purinoceptor 12 = P2Y purinoceptor 12 (Homo sapiens, UniProt Q9H244); assay: Displacement of [33P]ADP from human recombinant P2Y12 receptor expressed in CHO cells; format: cell-based
Chain of P2Y purinoceptor 12 (Q9H244 whole entry): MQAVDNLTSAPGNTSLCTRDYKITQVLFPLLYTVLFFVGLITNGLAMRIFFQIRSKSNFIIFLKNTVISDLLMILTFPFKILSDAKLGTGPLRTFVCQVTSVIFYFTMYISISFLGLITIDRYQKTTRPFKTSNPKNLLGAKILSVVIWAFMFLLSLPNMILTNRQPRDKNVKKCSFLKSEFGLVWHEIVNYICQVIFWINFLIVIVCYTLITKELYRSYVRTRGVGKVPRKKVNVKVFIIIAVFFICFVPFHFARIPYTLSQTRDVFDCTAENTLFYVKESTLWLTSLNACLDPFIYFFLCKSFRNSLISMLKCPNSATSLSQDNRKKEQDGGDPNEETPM
Method in brief: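 Washed membranes from CHO cells expressing synthetic human P2Y12, incubated 1 h at room temperature with 0.2 nM 33P-MeSADP in 50 mM Tris/100 mM NaCl/1 mM EDTA. Compound was tested as a 7-point 3-fold series in triplicate. Nonspecific binding was defined with 300 nM 2-MeSADP, followed by filtration.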

Platelet = assay: Relative potency, ratio of IC50 for drug to IC50 for AZD-6140 for platelet aggregation in human platelet rich plasma; format: functional

Row | Compound | IC50 [1] [µM] | Ki (P2Y purinoceptor 12) [µM] | Ratio IC50 (Platelet)
1 | CCCCCOC(=O)N1CCN(C(=O)[C@H](CCC(=O)O)NC(=O)c2cc(NC(=O)CN(C)C)cc(-c3ccccc3)n2)CC1 | 5.6 | 0.0041 | 6.4
2 | CCCCOC(=O)N1CCN(C(=O)[C@H](CCC(=O)O)NC(=O)c2cc(OC3CCN(CCOC)CC3)cc(-c3ccccc3)n2)CC1 | 1.2 | 0.0094 | 1.1
3 | CCCCOC(=O)N1CCN(C(=O)[C@H](CCC(=O)O)NC(=O)c2cc(OCCCC)cc(-c3ccccc3)n2)CC1 | 27 | 0.035 | 18
4 | CCCCCOC(=O)N1CCN(C(=O)[C@H](CCC(=O)O)NC(=O)c2cc(NC(=O)C(F)(F)F)cc(-c3ccccc3)n2)CC1 | 8.2 | 0.0091 | 8.2
5 | CCCCCOC(=O)N1CCN(C(=O)[C@H](CCC(=O)O)NC(=O)c2cc(N3CCC(O)CC3)cc(-c3ccccc3)n2)CC1 | 2.5 |  | 3.2
6 | CCCCCOC(=O)N1CCN(C(=O)[C@H](CCC(=O)O)NC(=O)c2cc(C(=O)NCCCOC)cc(-c3ccccc3)n2)CC1 | 4.6 | 0.0061 | 12
7 | CCOC(=O)N1CCN(C(=O)[C@H](CCC(=O)O)NC(=O)c2cc(N(C)CCO)cc(-c3ccccc3)n2)CC1 | 57 | 0.087 | 26
8 | CCCCCOC(=O)N1CCN(C(=O)[C@H](CCC(=O)O)NC(=O)c2cc(OCC3CCN(C(=O)COC)CC3)cc(-c3ccccc3)n2)CC1 | 1.3 | 0.012 | 1.3
9 | CCCCCOC(=O)N1CCN(C(=O)[C@H](CCC(=O)O)NC(=O)c2cc(CCCCO)cc(-c3ccccc3)n2)CC1 | 3.2 | 0.0036 | 4.2
10 | CCCCCOC(=O)N1CCN(C(=O)[C@H](CCC(=O)O)NC(=O)c2cc(OC3CCN(C(=O)OCC)CC3)cc(-c3ccccc3)n2)CC1 | 8.2 | 0.0065 | 8.1
11 | CCCCCOC(=O)N1CCN(C(=O)[C@H](CCC(=O)O)NC(=O)c2cc(NC(=O)N3CCC(OC)CC3)cc(-c3ccccc3)n2)CC1 | 5.5 | 0.0092 | 6.1
12 | CCOC(=O)N1CCN(C(=O)[C@H](CCC(=O)O)NC(=O)c2cc(NCCOC)cc(-c3ccccc3)n2)CC1 | 14 |  | 13
13 | CCOC(=O)N1CCN(C(=O)[C@H](CCC(=O)O)NC(=O)c2cc(N3CCC(COC)CC3)cc(-c3ccccc3)n2)CC1 | 10 |  | 9.7
14 | CCOC(=O)N1CCN(C(=O)[C@H](CCC(=O)O)NC(=O)c2cc(NC)cc(-c3ccccc3)n2)CC1 | 45 |  | 36
15 | CCCCOC(=O)N1CCN(C(=O)[C@H](CCC(=O)O)NC(=O)c2cc(OC3CCNCC3)cc(-c3ccccc3)n2)CC1 | 1.1 |  | 0.99
16 | CCCCOC(=O)N1CCN(C(=O)[C@H](CCC(=O)O)NC(=O)c2cc(N3CCC(CN(C)C)CC3)cc(-c3ccccc3)n2)CC1 |  |  | 1.3
17 | CCOC(=O)N1CCN(C(=O)[C@H](CCC(=O)O)NC(=O)c2cc(N3CCC(O)CC3)cc(-c3ccccc3)n2)CC1 | 9.9 |  | 10
18 | CCOC(=O)N1CCN(C(=O)[C@H](CCC(=O)O)NC(=O)c2cc(OC)cc(-c3ccccc3)n2)CC1 | 39 |  | 55
19 | CCCCCCOC(=O)N1CCN(C(=O)[C@H](CCC(=O)O)NC(=O)c2cc(N3CCC(COC)CC3)cc(-c3ccccc3)n2)CC1 | 7.6 |  | 8.9
20 | CCOC(=O)N1CCN(C(=O)[C@H](CCC(=O)O)NC(=O)c2cc(OCCN)cc(-c3ccccc3)n2)CC1 | 7.5 |  | 11
21 | CCOC(=O)N1CCN(C(=O)[C@H](CCC(=O)O)NC(=O)c2cc(N3CCC(N4CCCC4)CC3)cc(-c3ccccc3)n2)CC1 | 2 |  | 6
22 | CCCCCOC(=O)N1CCN(C(=O)[C@H](CCC(=O)O)NC(=O)c2cc(OCCCC)cc(-c3ccccc3)n2)CC1 | 28 |  | 28

Row | Compound | IC50 [1] [µM] | Ki (P2Y purinoceptor 12) [µM] | Ratio IC50 (Platelet)
23 | CCCCOC(=O)N1CCN(C(=O)[C@H](CCC(=O)O)NC(=O)c2cc(N3CCC(CN4CCCC4)CC3)cc(-c3ccccc3)n2)CC1 |  |  | 1
24 | CCCCCOC(=O)N1CCN(C(=O)[C@H](CCC(=O)O)NC(=O)c2cc(N3CCC(CNC)CC3)cc(-c3ccccc3)n2)CC1 |  |  | 0.99
25 | CCCCCCOC(=O)N1CCN(C(=O)[C@H](CCC(=O)O)NC(=O)c2cc(N3CCC(CN)CC3)cc(-c3ccccc3)n2)CC1 | 1.6 |  | 1.7
26 | CCOC(=O)N1CCN(C(=O)[C@H](CCC(=O)O)NC(=O)c2cc(OCCO)cc(-c3ccccc3)n2)CC1 | 7.6 |  | 12
27 | CCCCOC(=O)N1CCN(C(=O)[C@H](CCC(=O)O)NC(=O)c2cc(N3CCC(CNC)CC3)cc(-c3ccccc3)n2)CC1 |  |  | 1
28 | CCCCCOC(=O)N1CCN(C(=O)[C@H](CCC(=O)O)NC(=O)c2cc(N3CCC(CN)CC3)cc(-c3ccccc3)n2)CC1 |  |  | 0.62
29 | CCOC(=O)N1CCN(C(=O)[C@H](CCC(=O)O)NC(=O)c2cc(OCC3CCNCC3)cc(-c3ccccc3)n2)CC1 | 4 |  | 2.7
30 | CCOC(=O)N1CCN(C(=O)[C@H](CCC(=O)O)NC(=O)c2nccc(-c3ccccc3)n2)CC1 | 74 | 1.19 | 
31 | COCC(=O)N1CCN(C(=O)[C@H](CCC(=O)O)NC(=O)c2cccc(-c3ccccc3)n2)CC1 | > 100 | > 3.59 | 
32 | CCOC(=O)N1CCN(C(=O)[C@H](CCC(=O)O)NC(=O)c2cc(OC3CCNCC3)cc(-c3ccccc3)n2)CC1 | 1.9 |  | 2.5
33 | CC(C)OC(=O)N1CCN(C(=O)[C@H](CCC(=O)O)NC(=O)c2cccc(-c3ccccc3)n2)CC1 | > 100 | 0.28 | 
34 | CCCCCOC(=O)N1CCN(C(=O)[C@H](CCC(=O)O)NC(=O)c2cc(N3CCC(CN4CCCC4)CC3)cc(-c3ccccc3)n2)CC1 |  |  | 0.93
35 | CCOC(=O)N1CCN(C(=O)[C@H](CCC(=O)O)NC(=O)c2cccc(-c3ccccc3)c2)CC1 | > 100 | 3.64 | 
36 | O=C(O)CC[C@H](NC(=O)c1cccc(-c2ccccc2)n1)C(=O)N1CCN(C(=O)OCCCC(F)(F)F)CC1 | 70 | 0.018 | 
37 | CCOC(=O)N1CCN(C(=O)[C@H](CCC(=O)O)NC(=O)c2cc(-c3ccccc3)cc(-c3ccccc3)c2)CC1 | > 100 | 0.373 | 
38 | CCCCCS(=O)(=O)N1CCN(C(=O)[C@H](CCC(=O)O)NC(=O)c2cccc(-c3ccccc3)n2)CC1 | > 100 | > 3.59 | 
39 | CCOC(=O)N1CCN(C(=O)[C@H](CCC(=O)O)NC(=O)c2cc(OCCCO)cc(-c3ccccc3)n2)CC1 | 9 |  | 12
40 | CCOC(=O)N1CCN(C(=O)[C@H](CCC(=O)O)NC(=O)c2cc(N3CCC(CN)CC3)cc(-c3ccccc3)n2)CC1 | 3.3 |  | 3.4
41 | O=C(O)CC[C@H](NC(=O)c1cccc(-c2ccccc2)n1)C(=O)N1CCN(S(=O)(=O)c2ccccc2)CC1 | > 100 | 0.842 | 
42 | CCCCCOC(=O)N1CCN(C(=O)[C@H](CCC(=O)O)NC(=O)c2cc(NC(=O)N3CCCCC3)cc(-c3ccccc3)n2)CC1 | > 10 | 0.0058 | 
43 | CCCS(=O)(=O)N1CCN(C(=O)[C@H](CCC(=O)O)NC(=O)c2cccc(-c3ccccc3)n2)CC1 | > 100 | > 3.59 | 
44 | CCCCCOC(=O)N1CCN(C(=O)[C@H](CCC(=O)O)NC(=O)c2cc(CC3CCCCC3)cc(-c3ccccc3)n2)CC1 | > 10 | 0.0086 | 
